For data set [1], the target named is T1, Glutamate NMDA receptor; Grin1/Grin2c (Rattus norvegicus) (UniProt P35439+Q00961). Put plainly: Negative allosteric modulation of rat GluN1a/GluN2C receptor expressed in Xenopus laevis oocytes assessed as suppression of 100 uM glutamate and 30 uM glycine induced-current at saturating compound level by voltage clamp recording method. It is filed as cell-based. The method, boiled down:
(§1)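 Rat GluN1-1a cRNA co-injected with GluN2A, 2B, 2C or 2D cRNA into Xenopus oocytes; expression 1–3 days at 16–19 °C. Two-electrode voltage clamp. Currents evoked by 100 µM glutamate plus 30 µM glycine, alone and then with rising inhibitor concentrations. […] 4–17 oocytes from ≥2 frogs.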

Data set [2] addresses T2, Glutamate NMDA receptor; Grin1/Grin2a (Rattus norvegicus) (UniProt P35439+Q00959). Put plainly: Negative allosteric modulation of rat GluN1a/GluN2A receptor expressed in Xenopus laevis oocytes assessed as suppression of 100 uM glutamate and 30 uM glycine induced-current at 30 uM by voltage clamp recording method. Format: cell-based.
The target in data set [3] is T3, Ionotropic glutamate receptor NMDA 1/2D (Rattus norvegicus) (UniProt P35439+Q62645). Description: Negative allosteric modulation of rat GluN1a/GluN2D receptor expressed in Xenopus laevis oocytes assessed as suppression of 100 uM glutamate and 30 uM glycine induced-current at saturating compound level by voltage clamp recording method. Format: cell-based. The method, boiled down: as §1

Data set [4] deals with Ionotropic glutamate receptor NMDA 1/2D (Rattus norvegicus, UniProt P35439+Q62645). Description: Negative allosteric modulation of rat GluN1a/GluN2D receptor expressed in Xenopus laevis oocytes assessed as suppression of 100 uM glutamate and 30 uM glycine induced-current by voltage clamp recording method. It is filed as cell-based. In outline:
as §1

Data set [5] deals with T4, Glutamate NMDA receptor; Grin1/Grin2b (Rattus norvegicus) (UniProt P35439+Q00960). Put plainly: Negative allosteric modulation of rat GluN1a/GluN2B receptor expressed in Xenopus laevis oocytes assessed as suppression of 100 uM glutamate and 30 uM glycine induced-current at 30 uM by voltage clamp recording method. It is filed as cell-based.
The target in data set [6] is Glutamate NMDA receptor; Grin1/Grin2c (Rattus norvegicus, UniProt P35439+Q00961). Description: Negative allosteric modulation of rat GluN1a/GluN2C receptor expressed in Xenopus laevis oocytes assessed as suppression of 100 uM glutamate and 30 uM glycine induced-current by voltage clamp recording method. It is filed as cell-based. In outline: as §1
Data set [7] concerns the target T3, Ionotropic glutamate receptor NMDA 1/2D (Rattus norvegicus). Description: Negative allosteric modulation of rat GluN1a/GluN2D receptor expressed in Xenopus laevis oocytes assessed as suppression of 100 uM glutamate and 30 uM glycine at 30 uM glycine induced-current by voltage clamp recording method. It is filed as cell-based.
For data set [8], the target named is T1, Glutamate NMDA receptor; Grin1/Grin2c (Rattus norvegicus). Put plainly: Negative allosteric modulation of rat GluN1a/GluN2C receptor expressed in Xenopus laevis oocytes assessed as suppression of 100 uM glutamate and 30 uM glycine at 30 uM glycine induced-current by voltage clamp recording method. It is filed as cell-based.
Data set [9] concerns the target T2, Glutamate NMDA receptor; Grin1/Grin2a (Rattus norvegicus). Put plainly: Negative allosteric modulation of rat GluN1a/GluN2A receptor expressed in Xenopus laevis oocytes assessed as suppression of 100 uM glutamate and 30 uM glycine induced-current at saturating compound level by voltage clamp recording method. It is filed as cell-based. In outline:
as §1

Data set [10] addresses Glutamate NMDA receptor; Grin1/Grin2a (Rattus norvegicus, UniProt P35439+Q00959). Description: Negative allosteric modulation of rat GluN1a/GluN2A receptor expressed in Xenopus laevis oocytes assessed as suppression of 100 uM glutamate and 30 uM glycine glycine induced-current by voltage clamp recording method. Format: cell-based. The method, boiled down:
as §1

In data set [11] the target is Glutamate NMDA receptor; Grin1/Grin2b (Rattus norvegicus, UniProt P35439+Q00960). Description: Negative allosteric modulation of rat GluN1a/GluN2B receptor expressed in Xenopus laevis oocytes assessed as suppression of 100 uM glutamate and 30 uM glycine induced-current by voltage clamp recording method. Format: cell-based. In outline: as §1
Data set [12] is described as follows: Solubility of compound in TEVC electrophysiological solution at 3.25 to 100 uM by nephelometric method. It is filed as physicochemical. In outline:
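Nephelometry measuring forward light scattering of each compound at 3.25–100 µM in TEVC recording solution. Maximum solubility taken as the intersection point of a linear segmental regression. Mean of n = 2 in quadruplicate.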

In data set [13] the target is T4, Glutamate NMDA receptor; Grin1/Grin2b (Rattus norvegicus). Description: Negative allosteric modulation of rat GluN1a/GluN2B receptor expressed in Xenopus laevis oocytes assessed as suppression of 100 uM glutamate and 30 uM glycine induced-current at saturating compound level by voltage clamp recording method. Format: cell-based. In outline:
as §1

Converted amounts (≈) assume the structure as drawn.

Broadly, the inhibition is the drop in the measured response relative to a control, in per cent. The IC50 is the concentration that gives 50% inhibition. As for `COC(=O)c1ccsc1NC(=O)CC1SC(=N)NC1=O` (racemic), the inhibition was 100% in [1], under 25% in data set [2], 99% in data set [3] and under 25% in data set [5]. The IC50 was found to be 43.3 µM in data set [4] and 41 µM in [6].

As to `N=C1NC(=O)C(CC(=O)Nc2sc3c(c2C(=O)O)CCCC3)S1` (racemic), the inhibition in [7], in [8], in data set [2] and in data set [5] was under 25% in each case.

As a reminder, the kinetic solubility is the concentration staying in solution when a stock, usually in DMSO, is diluted into the medium. Consider `CCOC(=O)c1c(NC(=O)CC2SC(=N)NC2=O)sc2c1CCC(F)(F)C2` (racemic), for which the inhibition in data set [1] came to 75%; in data set [9] it was 84%; in [13], 74%; in data set [3], 65%. Also, the IC50 in [10] came out at 5.2 µM; in [11], 8 µM; in data set [4], 1.5 µM; in [6], 1.4 µM. The solubility (kinetic) in data set [12] was determined as 35 µM (≈ 14.6 µg/mL).

For the molecule `CCc1c(C)sc(NC(=O)CC2SC(=N)NC2=O)c1C(=O)OC` (racemic), the inhibition in data set [1] amounted to 85%; in [9], 79%; in data set [13], 77%; in [3], 82%. Further, the IC50 was determined as 26.8 µM in data set [10], 43.8 µM in data set [11], 9.1 µM in data set [4] and 6.7 µM in [6].

For the molecule `CCOC(=O)c1c(NC(=O)CC2NC(=O)NC2=O)sc2c1CCCC2` (racemic), the inhibition in data set [7], in [8], in [2] and in [5] was under 25% each time.

Consider `CCc1cc(C(=O)OC)c(NC(=O)CC2SC(N)=NC2=O)s1` (racemic), for which the inhibition in data set [1] is 97%; in data set [9], 98%; in data set [13] it was 97%; in [3] it was 98%. The IC50 in data set [10] was determined as 4.8 µM; in data set [11], 9.3 µM; in [4], 2.6 µM; in [6], 2.5 µM.

For the molecule `CCOC(=O)c1c(NC(=O)CC2SC(=O)NC2=O)sc2c1CCCC2` (racemic), the inhibition in data set [7], in data set [8], in [2] and in data set [5] was under 25% each time.

Turning to `CCOC(=O)c1cc(C)sc1NC(=O)CC1SC(=N)NC1=O` (racemic), the inhibition in [1] worked out at 98%; in [9], 93%; in [13], 91%; in data set [3], 99%. In addition, the IC50 was found to be 42.8 µM in [10], 44.9 µM in data set [11], 12.3 µM in [4] and 11.2 µM in data set [6].

For `COC(=O)c1c(NC(=O)CC2SC(N)=NC2=O)sc2c1CCC(C)C2` (racemic), the inhibition is 95% in [1], 80% in data set [9], 74% in data set [13] and 94% in data set [3]. Further, the IC50 in [10] is 0.7 µM; in [11], 0.6 µM; in data set [4], 0.3 µM; in data set [6], 0.3 µM. In data set [12], this molecule gave a kinetic solubility of 20 µM (≈ 7.63 µg/mL).

Take `COC(=O)c1c(NC(=O)CC2SC(N)=NC2=O)sc2c1CCCC2` (racemic): the inhibition in [1] came to 88%; in data set [9], 81%; in data set [13] it was 86%; in data set [3], 86%. Besides, the IC50 was found to be 3.4 µM in data set [10], 4.2 µM in data set [11], 1.1 µM in data set [4] and 1 µM in data set [6]. In data set [12], this molecule showed a solubility (kinetic) of 57 µM (≈ 20.9 µg/mL).

With `CCOC(=O)c1c(NC(=O)CC2SC(=N)NC2=O)sc2c1CCOC2` (racemic), the inhibition in data set [1] came to 59%; in [9], 74%; in data set [13] it was 69%; in data set [3], 41%. The IC50 stood at 3 µM in data set [10], 5.6 µM in data set [11], 2.1 µM in data set [4] and 2.9 µM in data set [6].

Take `CCOC(=O)c1c(NC(=O)CC2SC(=N)NC2=O)sc2c1CCC(CC)C2` (racemic): the inhibition turned out to be 80% in data set [1], 58% in data set [9], 59% in data set [13] and 73% in data set [3]. The IC50 was 3.4 µM in data set [10], 2.2 µM in data set [11], 1.5 µM in [4] and 0.9 µM in [6]. The kinetic solubility in data set [12] amounted to 73 µM (≈ 29.9 µg/mL).

For `CCOC(=O)c1c(NC(=O)CC2SC(=N)NC2=O)sc2c1CCC(C)(C)C2` (racemic), the inhibition in data set [1] is 89%; in data set [9], 72%; in data set [13], 44%; in [3] it was 90%. For the same molecule, the IC50 stood at 16.1 µM in data set [10], 9.2 µM in data set [11], 8.8 µM in data set [4] and 9.3 µM in data set [6]. The same molecule returned a solubility (kinetic) in data set [12] of 37 µM (≈ 15.2 µg/mL).

For the molecule `CCOC(=O)c1c(NC(=O)CC2S/C(=N\C)N(C)C2=O)sc2c1CCCC2` (racemic), the inhibition in data set [7], in data set [8], in [2] and in data set [5] was under 25% each time.

For `CCOC(=O)c1c(NC(=O)CC2SC(=N)NC2=O)sc2c1CCCC2` (racemic), the inhibition in data set [1] is 53%; in data set [9], 61%; in data set [13], 35%; in data set [3] it was 41%. Further, the IC50 in data set [10] was 2.3 µM; in data set [11], 4.2 µM; in data set [4], 0.6 µM; in data set [6] it was 1.2 µM. In [12], this molecule registered a solubility (kinetic) of 54 µM (≈ 20.6 µg/mL).

For the molecule `COC(=O)c1c(NC(=O)CC2SC(N)=NC2=O)sc2c1CCC(C(C)(C)C)C2` (racemic), the inhibition in data set [7], in data set [8], in data set [2] and in [5] was under 25% each time.

As for `COC(=O)c1c(NC(=O)CC2SC(=N)NC2=O)sc(C)c1C` (racemic), the inhibition in data set [1] amounted to 88%; in [9], 88%; in data set [13] it was 63%; in [3], 94%. Moreover, the IC50 in [10] was found to be 22.3 µM; in data set [11], 28.2 µM; in [4], 10.4 µM; in data set [6], 9.7 µM.

On to `CCOC(=O)c1cc(CC)sc1NC(=O)CC1SC(=N)NC1=O` (racemic), for which the inhibition in data set [1] came out at 97%; in data set [9], 96%; in [13], 96%; in data set [3], 94%. Further, the IC50 came out at 6.2 µM in data set [10], 9.7 µM in [11], 2.6 µM in data set [4] and 3.7 µM in [6].

In the case of `CCOC(=O)c1c(NC(=O)CC2SC(=N)NC2=O)sc(C)c1C` (racemic), the inhibition was 77% in data set [1], 80% in data set [9], 81% in data set [3] and under 25% in data set [5]. Also, the IC50 in [10] worked out at 30.2 µM; in data set [4], 13 µM; in [6], 8.1 µM.

In the case of `CCOC(=O)c1c(NC(=O)CC2SC(=O)NC2=O)sc2c1CCC2` (racemic), the inhibition in [7], in data set [8], in data set [2] and in data set [5] was under 25% each time.

As for `N#Cc1c(NC(=O)CC2SC(=N)NC2=O)sc2c1CCCC2` (racemic), the inhibition was 59% in data set [1] and 63% in [3]. In data set [12], this molecule returned a kinetic solubility of 36 µM (≈ 12 µg/mL). In addition, the IC50 was 4.3 µM in data set [4] and 2.9 µM in [6].

Source of the values: ChEMBL document CHEMBL3739344, “A novel class of negative allosteric modulators of NMDA receptor function” (Bioorg Med Chem Lett, 2015).
